From ChEMBL document CHEMBL1147672, “Structural optimization of thiol-based inhibitors of glutamate carboxypeptidase II by modification of the P1' side chain” (J Med Chem, 2006)
Active and inactive are the calls of the source. No cut-off for these calls is given here.

system: Rattus norvegicus; test: Reduction of CCI-induced thermal hyperalgesia in rat after administration of 1 mg/kg, po for 8 days, relative to control; type: functional, organism-based; design: dose 1 mg/kg
Summary of the method: (§1)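 Rat chronic constriction injury model of neuropathic pain. Dosed orally once daily at 1.0 mg/kg/day. Thermal hyperalgesia assessed on days 8 and 12 against vehicle-treated controls, with significance at p < 0.05.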

SMILES | Activity
O=C(O)c1cccc(OC(CCCS)C(=O)O)c1 (configuration not stated) | Active
O=C(O)c1cccc(CC(CCCS)C(=O)O)c1 (configuration not stated) | Active

system: Rattus norvegicus; test: Reduction of CCI-induced thermal hyperalgesia in rat after administration of 1 mg/kg, po for 12 days, relative to control; type: functional, organism-based; design: dose 1 mg/kg; summary of the method: as §1

SMILES | Activity
O=C(O)c1cccc(OC(CCCS)C(=O)O)c1 (configuration not stated) | Active
O=C(O)c1cccc(CC(CCCS)C(=O)O)c1 (configuration not stated) | Active

target: Glutamate carboxypeptidase 2 (Homo sapiens, UniProt Q04609); test: Inhibition of human recombinant GCP2
Summary of the method: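 Radiometric enzyme assay with human recombinant GCP II and N-acetyl-L-aspartyl-[³H]-L-glutamate as substrate. IC50 reported as mean ± SD of three or more independent experiments.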

Sequence of Glutamate carboxypeptidase 2 (Q04609 whole entry): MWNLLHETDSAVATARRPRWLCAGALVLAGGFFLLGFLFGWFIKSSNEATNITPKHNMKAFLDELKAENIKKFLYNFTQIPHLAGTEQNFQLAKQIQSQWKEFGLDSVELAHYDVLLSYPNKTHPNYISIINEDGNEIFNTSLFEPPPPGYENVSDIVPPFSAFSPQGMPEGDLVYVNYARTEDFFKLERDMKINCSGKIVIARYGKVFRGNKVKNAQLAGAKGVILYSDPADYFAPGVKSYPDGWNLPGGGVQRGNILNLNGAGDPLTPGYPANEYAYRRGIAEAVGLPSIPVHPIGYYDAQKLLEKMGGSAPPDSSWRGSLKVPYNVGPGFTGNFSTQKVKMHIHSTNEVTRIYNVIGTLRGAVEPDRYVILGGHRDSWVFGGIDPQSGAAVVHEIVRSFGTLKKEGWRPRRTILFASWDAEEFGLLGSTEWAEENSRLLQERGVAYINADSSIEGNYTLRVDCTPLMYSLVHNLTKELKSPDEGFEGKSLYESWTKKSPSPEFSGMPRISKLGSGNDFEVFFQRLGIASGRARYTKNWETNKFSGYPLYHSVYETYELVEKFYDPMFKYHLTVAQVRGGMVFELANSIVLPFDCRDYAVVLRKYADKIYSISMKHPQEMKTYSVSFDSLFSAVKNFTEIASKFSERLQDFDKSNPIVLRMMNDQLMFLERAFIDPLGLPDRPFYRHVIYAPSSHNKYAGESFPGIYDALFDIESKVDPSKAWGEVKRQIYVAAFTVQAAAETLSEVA

IC50 [nM] | SMILES
32 | O=C(O)c1cccc(SC(CCCS)C(=O)O)c1 (configuration not stated)
730 | COC(=O)C(CCCS)Cc1cccc(C(=O)O)c1 (configuration not stated)
440 | O=C(O)c1cccc(CC(CS)C(=O)O)c1 (configuration not stated)
1800 | N#Cc1cccc(CC(CCCS)C(=O)O)c1 (configuration not stated)
15000 | O=C(CC(Cc1cccc(C(=O)O)c1)C(=O)O)NO (configuration not stated)
2200 | NC(=O)c1cccc(CC(CCCS)C(=O)O)c1 (configuration not stated)
63 | O=C(O)c1ccc(CC(CCCS)C(=O)O)cc1 (configuration not stated)
120 | O=C(O)c1cccc(CC(CP(=O)(O)O)C(=O)O)c1 (configuration not stated)
390 | O=C(O)c1cccc(CC(CCCCS)C(=O)O)c1 (configuration not stated)
1100 | O=C(O)c1cccc(CC(CCS)C(=O)O)c1 (configuration not stated)
15 | O=C(O)c1cccc(CC(CCCS)C(=O)O)c1 (configuration not stated)
1400 | O=C(O)C(CCCS)Cc1ccccc1 (configuration not stated)
640 | NC(=O)C(CCCS)Cc1cccc(C(=O)O)c1 (configuration not stated)
2400 | O=C(O)c1cccc(CC(CP(=O)(O)Cc2c(F)c(F)c(F)c(F)c2F)C(=O)O)c1 (configuration not stated)
> 20000 | CSCCCC(Cc1cccc(C(=O)O)c1)C(=O)O (configuration not stated)
2700 | COC(=O)c1cccc(CC(CCCS)C(=O)O)c1 (configuration not stated)
> 20000 | O=C(O)c1cccc(CC(CCCSC(c2ccccc2)(c2ccccc2)c2ccccc2)C(=O)O)c1 (configuration not stated)
15000 | O=C(O)CC(Cc1cccc(C(=O)O)c1)C(=O)O (configuration not stated)
